Assay results from ChEMBL document CHEMBL4190254, “Synthesis of sulfamoylbenzamide derivatives as HBV capsid assembly effector” (Eur J Med Chem, 2017).

Legend:
HepG2 = test: Cytotoxicity against human HepG2 cells by CellTiter 96 non-radioactive cell proliferation colorimetric assay; assay type: cell-based
Summary of the method: (§1)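 A CellTiter 96 colorimetric cell proliferation read-out was used in primary human PBM cells, CEM, Vero and HepG2 cells. CC50 is the concentration that inhibits cell growth by 50%.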

CCRF-CEM = test: Cytotoxicity against human CEM cells by CellTiter 96 non-radioactive cell proliferation colorimetric assay; assay type: cell-based; details: ccrf-cem; summary of the method: as §1
Hepatitis B virus [1] = test: Antiviral activity against HBV infected in human HepAD38 cells assessed as reduction in viral replication by RT-PCR method; assay type: functional, organism-based
Summary of the method: (§2)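 HBV DNA replication in HepAD38 cells was quantified by RT-PCR following an earlier published method, with data relative to the untreated control. EC50 (50% inhibition of HBV DNA replication) was derived by linear regression. Values are the mean ± SD of two or three replicates from 2 independent experiments.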

Vero = test: Cytotoxicity against African green monkey Vero cells by CellTiter 96 non-radioactive cell proliferation colorimetric assay; assay type: cell-based; details: chlorocebus sabaeus, vero; summary of the method: as §1
PBMC = test: Cytotoxicity against human PBMC by CellTiter 96 non-radioactive cell proliferation colorimetric assay; assay type: cell-based; summary of the method: as §1
Hepatitis B virus [2] = test: Antiviral activity against HBV infected in human HepAD38 cells assessed as inhibition of viral replication at 10 uM by RT-PCR method relative to control; assay type: functional
Summary of the method: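 HBV DNA replication in HepAD38 cells was quantified by RT-PCR following an earlier published method. Each compound was tested at a single 10 μM concentration. Results are % inhibition ± SD relative to the untreated control.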

Core antigen = Core antigen (Hepatitis B virus, UniProt Q03732); test: (§3) Inhibition of capsid in HBV infected in human HepAD38 cells assessed as reduction in tetracycline-induced cccDNA formation by measuring reduction in HBe antigen secretion after 14 days by ELISA; assay type: cell-based
Summary of the method: (§4)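 HepAD38 cells, collagen-coated wells, DMEM/F12 with 10% heat-inactivated FBS. Tetracycline withdrawn 7 days to allow DNA synthesis and cccDNA formation; at day 7 tetracycline (0.3 μg/ml) plus compound re-added. Compound at 10 μM or 0.001–10 μM, medium and compound replenished every 5 days. Day-14 supernatant HBeAg by ELISA; EC50 by linear regression.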

[3] = target: Core antigen (Hepatitis B virus) (UniProt Q03732); test: as §3; assay type: cell-based; summary of the method: as §4
Hepatitis B virus [4] = test: Antiviral activity against HBV infected in human HepAD38 cells assessed as reduction in intracellular viral DNA level by RT-PCR method; assay type: functional, organism-based; summary of the method: as §2
[5] = target: Core antigen (Hepatitis B virus) (UniProt Q03732); test: Inhibition of capsid in HBV infected in human HepAD38 cells assessed as reduction in cccDNA formation by measuring reduction in HBe antigen secretion at 10 uM after 14 days by ELISA relative to control; assay type: cell-based; summary of the method: as §4
Hepatitis B virus [6] = test: Antiviral activity against HBV infected in human HepAD38 cells assessed as reduction in extracellular viral DNA level by RT-PCR method; assay type: functional, organism-based; summary of the method: as §2

Core antigen (Hepatitis B virus), sequence (Q03732 as listed by the source): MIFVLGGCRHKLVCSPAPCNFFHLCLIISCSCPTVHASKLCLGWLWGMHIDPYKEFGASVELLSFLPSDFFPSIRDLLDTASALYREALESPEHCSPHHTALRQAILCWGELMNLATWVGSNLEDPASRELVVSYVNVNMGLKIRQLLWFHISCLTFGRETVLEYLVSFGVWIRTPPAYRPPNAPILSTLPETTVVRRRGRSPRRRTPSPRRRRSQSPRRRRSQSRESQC
Core antigen, sequence (Q03732 whole entry): as the sequence (Q03732 as listed by the source) above

SMILES | CC50 (HepG2) | CC50 (CCRF-CEM) | EC50 (Hepatitis B virus [1]) | CC50 (Vero) | CC50 (PBMC) | EC90 (Hepatitis B virus [1]) | inhibition at 10 µM (Hepatitis B virus [2]) | EC50 (Core antigen) | EC90 [3] | EC50 (Hepatitis B virus [4]) | EC90 (Hepatitis B virus [4]) | inhibition [5] | EC50 (Hepatitis B virus [6]) | EC90 (Hepatitis B virus [6])
CS(=O)(=O)NS(=O)(=O)c1ccc(F)c(C(=O)Nc2ccc(F)c(F)c2)c1 | > 100 µM | > 100 µM | > 10 µM | > 100 µM | > 100 µM | – | – | – | – | – | – | – | – | –
O=C(Nc1ccc(F)c(F)c1)c1cc(S(=O)(=O)N2CC(F)(F)C(F)(F)C2)ccc1F | > 100 µM | ≤ 1 µM | 9.2 µM | 9 µM | > 100 µM | > 10 µM | 59% | – | – | – | – | – | – | –
CC(C)(NS(=O)(=O)c1ccc(F)c(C(=O)Nc2ccc(F)c(F)c2)c1)c1ccccc1 | 88.2 µM | 3.8 µM | 6.8 µM | 39.4 µM | > 100 µM | 9.6 µM | – | – | – | – | – | – | – | –
O=C(Nc1ccc(F)c(F)c1)c1cc(S(=O)(=O)NOC2CCCC2)ccc1F | 26.4 µM | 6.4 µM | 2.7 µM | 5.8 µM | 13 µM | > 10 µM | 82% | – | – | – | – | – | – | –
CN(C1CCCC1)S(=O)(=O)c1ccc(F)c(C(=O)Nc2ccc(F)c(F)c2)c1 | 48.6 µM | 14.5 µM | 7.7 µM | 18.3 µM | 25.8 µM | ≥ 10 µM | 87% | – | – | – | – | – | – | –
O=C(Nc1ccc(F)c(F)c1)c1cc(S(=O)(=O)NS(=O)(=O)c2ccc(F)c(F)c2)ccc1F | > 100 µM | > 100 µM | > 10 µM | > 100 µM | > 100 µM | – | – | – | – | – | – | – | – | –
CCOC(=O)[C@H](CC(C)C)NS(=O)(=O)c1ccc(F)c(C(=O)Nc2ccc(F)c(F)c2)c1 | > 100 µM | 10.8 µM | > 10 µM | 39.1 µM | 58.1 µM | – | – | – | – | – | – | – | – | –
O=C1c2cc(S(=O)(=O)NC3CCCC3)ccc2CCCN1c1ccc(F)c(F)c1 | > 100 µM | 50.6 µM | > 10 µM | > 100 µM | > 100 µM | – | – | – | – | – | – | – | – | –
O=C(Nc1ccc(F)c(F)c1)c1cc(S(=O)(=O)NC2CC2)ccc1F | 62.3 µM | 13.6 µM | 3.2 µM | 79.2 µM | 30.1 µM | 8.9 µM | – | – | – | – | – | – | – | –
O=C(Nc1ccc(F)c(F)c1)c1cc(NS(=O)(=O)C2CCCC2)ccc1F | > 100 µM | 54.2 µM | 2.1 µM | 29.1 µM | > 100 µM | 9.5 µM | – | 6 µM | > 10 µM | 0.3 µM | 3.6 µM | 66% | 2.1 µM | 9.5 µM
O=C(NC1(c2ccc(F)c(F)c2)CC1)c1cc(S(=O)(=O)NC2CCCC2)ccc1F | > 100 µM | > 100 µM | > 10 µM | 12.7 µM | > 100 µM | – | – | – | – | – | – | – | – | –
O=C(Nc1cc(S(=O)(=O)NC2CCCC2)ccc1F)c1ccc(F)c(F)c1 | > 100 µM | 13.6 µM | ≥ 10 µM | 87.5 µM | 81 µM | – | – | – | – | – | – | – | – | –
O=C(Nc1ccc(F)c(F)c1)c1cc(S(=O)(=O)N2CCC3CCCCC32)ccc1F (stereo unspecified) | > 100 µM | 22.9 µM | 4.6 µM | 30.7 µM | > 100 µM | 10 µM | – | – | – | – | – | – | – | –
CN(C)S(=O)(=O)NS(=O)(=O)c1ccc(F)c(C(=O)Nc2ccc(F)c(F)c2)c1 | > 100 µM | > 100 µM | > 10 µM | > 100 µM | > 100 µM | – | – | – | – | – | – | – | – | –
O=C1c2cc(S(=O)(=O)NC3CCCC3)ccc2CCN1c1ccc(F)c(F)c1 | > 100 µM | > 100 µM | > 10 µM | > 100 µM | > 100 µM | – | – | – | – | – | – | – | – | –
O=C(Nc1ccc(F)c(F)c1)c1cc(S(=O)(=O)NS(=O)(=O)C2CC2)ccc1F | > 100 µM | > 100 µM | > 10 µM | > 100 µM | > 100 µM | – | – | – | – | – | – | – | – | –
COC(=O)[C@H](Cc1ccccc1)NS(=O)(=O)c1ccc(F)c(C(=O)Nc2ccc(F)c(F)c2)c1 | 76.8 µM | 31.6 µM | > 10 µM | > 100 µM | > 100 µM | – | – | – | – | – | – | – | – | –
CN(C1CCCC1)S(=O)(=O)c1ccc2c(c1)C(=O)N(c1ccc(F)c(F)c1)CC2 | > 100 µM | 36 µM | > 10 µM | > 100 µM | 71.2 µM | – | – | – | – | – | – | – | – | –
O=C(Nc1ccc(F)c(F)c1)c1cc(S(=O)(=O)N2CCC(F)(F)CC2)ccc1F | > 100 µM | 10.3 µM | 4.5 µM | > 100 µM | > 100 µM | 9.4 µM | – | – | – | – | – | – | – | –
CC(NS(=O)(=O)c1ccc(F)c(C(=O)Nc2ccc(F)c(F)c2)c1)c1ccccc1 (stereo unspecified) | > 100 µM | 3.6 µM | 7.7 µM | 68 µM | > 100 µM | 9.3 µM | – | – | – | – | – | – | – | –
CC(C)OC(=O)[C@H](C)NS(=O)(=O)c1ccc(F)c(C(=O)Nc2ccc(F)c(F)c2)c1 | 45.5 µM | 31.1 µM | > 10 µM | 13.1 µM | > 100 µM | – | – | – | – | – | – | – | – | –
O=C(Nc1ccc(F)c(F)c1)c1cc(S(=O)(=O)N2CCC(F)(F)C2)ccc1F | > 100 µM | 4.8 µM | 6.7 µM | 21.3 µM | > 100 µM | > 10 µM | 83% | – | – | – | – | – | – | –
CN(C1CCCC1)S(=O)(=O)c1ccc2c(c1)C(=O)N(c1ccc(F)c(F)c1)CCC2 | > 100 µM | > 100 µM | > 10 µM | > 100 µM | > 100 µM | – | – | – | – | – | – | – | – | –
O=C(Nc1ccc(F)c(F)c1)c1cc(S(=O)(=O)N2CCCC2=O)ccc1F | > 100 µM | 37.8 µM | > 10 µM | 39.6 µM | > 100 µM | – | – | – | – | – | – | – | – | –
